# Test results from ChEMBL document CHEMBL3875213, “Quinolines: Microwave-assisted synthesis and their antifungal, anticancer and radical scavenger properties” (Bioorg Med Chem, 2017).
# The source made the active and inactive calls. No cut-off for these calls is given here.
# Columns and labels:
# [1] = test system: Candida albicans; experiment: Growth inhibition of Candida albicans ATCC 10231 at 3.9 ug/ml incubated for 48 hrs under dark condition by broth microdilution assay relative to amphotericin B; type: functional; details: ATCC 10231, 48 h, read-out: GI
# Method in brief: (§1)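 Yeast broth microdilution (CLSI M27-A3), RPMI-1640, inoculum 1-5 x 10^3 CFU/mL, DMSO ≤1%, 48 h at 30 °C in a moist, dark chamber. […]. Triplicate; amphotericin B as positive control.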
# [2] = test system: Candida albicans; experiment: Growth inhibition of Candida albicans ATCC 10231 at 7.81 ug/ml incubated for 48 hrs under dark condition by broth microdilution assay relative to amphotericin B; type: functional; details: ATCC 10231, 48 h, read-out: GI; method in brief: as §1
# [3] = test system: Candida albicans; experiment: Growth inhibition of Candida albicans ATCC 10231 at 15.62 ug/ml incubated for 48 hrs under dark condition by broth microdilution assay relative to amphotericin B; type: functional; details: ATCC 10231, 48 h, read-out: GI; method in brief: as §1
# [4] = test system: Candida albicans; experiment: Growth inhibition of Candida albicans ATCC 10231 at 31.25 ug/ml incubated for 48 hrs under dark condition by broth microdilution assay relative to amphotericin B; type: functional; details: ATCC 10231, 48 h, read-out: GI; method in brief: as §1
# [5] = test system: Candida albicans; experiment: Growth inhibition of Candida albicans ATCC 10231 at 62.5 ug/ml incubated for 48 hrs under dark condition by broth microdilution assay relative to amphotericin B; type: functional; details: ATCC 10231, 48 h, read-out: GI; method in brief: as §1
# [6] = test system: Candida albicans; experiment: Growth inhibition of Candida albicans ATCC 10231 at 125 ug/ml incubated for 48 hrs under dark condition by broth microdilution assay relative to amphotericin B; type: functional; details: ATCC 10231, 48 h, read-out: GI; method in brief: as §1
# [7] = test system: Candida albicans; experiment: Growth inhibition of Candida albicans ATCC 10231 at 250 ug/ml incubated for 48 hrs under dark condition by broth microdilution assay relative to amphotericin B; type: functional; details: ATCC 10231, 48 h, read-out: GI; method in brief: as §1
# [8] = test system: Candida albicans; experiment: Antifungal activity against Candida albicans ATCC 10231 incubated for 48 hrs under dark condition by broth microdilution assay; type: functional; details: ATCC 10231, 48 h
# Method in brief: (§2)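 Broth microdilution per CLSI M27-A3 in RPMI-1640. Inocula adjusted to 1-5 x 10^3 CFU/mL. Stocks in DMSO (≤1%), final 3.9-250.0 µg/mL. Incubated 48 h at 30 °C in a moist, dark chamber, read at OD 405. % inhibition computed from growth and sterility control wells, run in triplicate. MIC80/MIC50 taken from four-parameter logistic concentration-response curves; amphotericin B as positive control.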
# [9] = Antifungal activity against Cryptococcus neoformans ATCC 32264 incubated for 48 hrs under dark condition by broth microdilution assay; type: functional; method in brief: as §2
# [10] = Antiproliferative activity against human CCD-19Lu cells after 24 hrs by MTT assay; type: cell-based
# Method in brief: (§3)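 Cells grown in medium with 10% foetal bovine serum and 1% L-glutamine at 37 °C, 5% CO2, seeded at 1 x 10^5 cells/well. Exposed to compound at 1.0-1,000 µg/mL for 24 h. MTT added, absorbance read at 540 nm 3 h later. IC50 obtained by non-linear regression of viability data.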
# [11] = Antiproliferative activity against human NCI-H226 cells harboring TP53 mutant after 24 hrs by MTT assay; type: functional, cell-based; details: NCI-H226, 24 h; method in brief: as §3
# [12] = Antiproliferative activity against human Hep2C cells after 24 hrs by MTT assay; type: functional, cell-based; method in brief: as §3
# [13] = test system: NCI-H226; experiment: Selectivity index, ratio of IC50 for human CCD-19Lu cells to IC50 for human NCI-H226 cells; type: functional
# Method in brief: (§4)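 Selectivity index equals IC50 in non-tumour CCD 19-Lu lung fibroblasts divided by IC50 in the tumour line. Both IC50s come from the 24 h MTT assay (read at 540 nm) over 1.0-1,000 µg/mL.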
# [14] = Selectivity index, ratio of IC50 for human CCD-19Lu cells to IC50 for human Hep2C cells; type: functional; method in brief: as §4
# [15] = Antioxidant activity assessed as DPPH radical scavenging activity at 160 uM incubated for 30 mins under dark condition; type: functional
# Method in brief: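 Compound at 160 µM incubated with 100 µM DPPH in ethanolic medium, stirred in the dark for 30 min, read at 517 nm. Resveratrol as positive control. Three independent experiments, each in triplicate.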
# [16] = Antioxidant activity assessed as DPPH radical scavenging activity incubated for 30 mins under dark condition; type: functional
# Method in brief: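 DPPH (100 µM) in ethanolic medium, stirred 30 min in the dark, absorbance at 517 nm. Compound varied from 0 to 160 µg/mL to find the concentration scavenging 50% of radicals. Three independent experiments, each in triplicate.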
# [17] = Antioxidant activity assessed as fluorescent light-induced superoxide anion scavenging activity incubated for 10 mins by nitroblue tetrazolium dye based assay; type: functional
# Method in brief: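 Riboflavin/light superoxide system: 50 mM phosphate pH 7.8, 13 mM L-methionine, 75 µM NBT, 100 µM EDTA, 2 µM riboflavin, compound 0-200 µg/mL. Fluorescent light for 10 min at 25 °C, dark controls, scavenging measured at 575 nm. Resveratrol as reference.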
# [18] = Antiproliferative activity against human TOV21G harboring wild type TP53 cells after 24 hrs by MTT assay; type: functional, cell-based; method in brief: as §3
# [19] = Selectivity index, ratio of IC50 for human CCD-19Lu cells to IC50 for human TOV21G cells; type: functional; method in brief: as §4
# [20] = Antioxidant activity assessed as fluorescent light-induced superoxide anion scavenging activity at 160 uM incubated for 10 mins by nitroblue tetrazolium dye based assay; type: functional
# Method in brief: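 Superoxide generated photochemically in 50 mM phosphate buffer pH 7.8 with 13 mM L-methionine, 75 µM nitroblue tetrazolium, 100 µM EDTA and 2 µM riboflavin. Compound at 160 µM. 10 min at 25 °C under fluorescent light; dark controls. Read at 575 nm. Resveratrol as positive control; three independent experiments in triplicate.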
# [21] = Potency index, ratio of resveratrol SC50 to compound SC50 for fluorescent light-induced superoxide anion scavenging activity
SMILES,inhibition of growth at 3.9 µg/mL [1] [%],inhibition of growth at 7.81 µg/mL [2] [%],inhibition of growth at 15.62 µg/mL [3] [%],inhibition of growth at 31.25 µg/mL [4] [%],inhibition of growth at 62.5 µg/mL [5] [%],inhibition of growth at 125 µg/mL [6] [%],inhibition of growth at 250 µg/mL [7] [%],MIC50 [8] [µg/mL],MIC80 [8] [µg/mL],MIC50 [9] [µg/mL],MIC80 [9] [µg/mL],IC50 [10] [µM],IC50 [11] [µM],IC50 [12] [µM],Ratio IC50 [13],Ratio IC50 [14],Activity [15] [%],SC50 [16] [µM],SC50 [17] [µM],IC50 [18] [µM],also measured
Clc1ccc(-c2cc(-c3ccccc3)c3cc(Br)ccc3n2)cc1,0,0,6.88,6.78,9.38,24.7,50.5,250,> 250,250,> 250,528,1.58,269,356,1,45 to 55,180,> 250,,
COc1ccc2nc(-c3ccccc3)cc(-c3ccccc3)c2c1,0,0,4,8.43,12.2,20.9,57.2,250,> 250,250,250,925,57,496,16,1,45 to 55,168,> 250,110,Ratio IC50 [19]: 8
Oc1cccc(-c2cc(-c3ccccc3)c3cc(Br)ccc3n2)c1,,3.15,4.08,7.61,11.2,20.2,40.9,> 250,> 250,> 250,> 250,,,,,,,> 250,121,,Activity [20]: Active; Ratio [21]: 2
N#Cc1ccc(-c2cc(-c3ccccc3)c3cc(Br)ccc3n2)cc1,0,0,0,2.44,2.54,4.86,5.75,> 250,> 250,> 250,> 250,,,98.8,,,,,,,Activity [20]: Active
COc1cc(-c2cc(-c3ccccc3)c3cc(Br)ccc3n2)cc(OC)c1OC,0,2.99,7.32,12.9,20.8,52.9,82.7,125,250,62.5,250,104,61,,1,,,428,> 250,493,Ratio IC50 [19]: 0
Brc1ccc2nc(-c3ccco3)cc(-c3ccccc3)c2c1,1.75,4.37,8.68,13.1,21.5,43.2,83.3,62.5,125,62.5,250,631,30,102,21,6,45 to 55,82.7,> 250,877,Activity [9]: Dose-dependent effect; Ratio IC50 [19]: 0
